Calls of active or inactive are those of the source. No cut-off for these calls is given here.
Key:
[1] = target: MMP-2/MMP-9 (Homo sapiens) (UniProt P08253+P14780); assay: Selectivity ratio of IC50 for recombinant human MMP9 (Phe107 to Pro449 residues) expressed in Escherichia coli to IC50 for recombinant human MMP2 (Tyr110 to Asp452 residues)
K562 = assay: Induction of apoptosis in human K562 cells assessed as DNA nick generation after 48 hrs by DAPI staining based fluorescence microscopic method
MDA-MB-231 = assay: Cytotoxicity against human MDA-MB-231 cells assessed as reduction in cell viability after 48 hrs by MTT assay; assay type: functional, cell-based; conditions: MDA-MB-231, 48 h
Method in brief: (§1)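 A549, MDA-MB-231, K562, U937 and PBMC (PBMC from healthy donors) seeded at 1×10^3 cells/well and left 24 h, then exposed to compounds for 48 h at 37 °C, 5% CO2. Adherent lines were grown in DMEM, the others in RPMI-1640 with 10% heat-inactivated FBS. MTT read-out; viability expressed as % of untreated control. IC50 taken as the concentration giving 50% viability loss.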

U-937 = assay: Cytotoxicity against human U937 cells assessed as reduction in cell viability after 48 hrs by MTT assay; assay type: functional, cell-based; conditions: U-937, 48 h; method in brief: as §1

Question: CCCCCNC(=O)CC[C@H](NS(=O)(=O)c1ccc([N+](=O)[O-])cc1)C(=O)O was tested. Which Ratio IC50 [1] did it give?
Answer: Its Ratio IC50 is 1.42.

Question: What about the Activity (K562) of the same compound?
Answer: The Activity was “Active”.

Question: And the IC50 (MDA-MB-231)?
Answer: The IC50 was 162 µM.

Question: And the IC50 (U-937)?
Answer: The IC50 was 32.1 µM.

Source: ChEMBL document CHEMBL4130487, “A pentanoic acid derivative targeting matrix metalloproteinase-2 (MMP-2) induces apoptosis in a chronic myeloid leukemia cell line” (Eur J Med Chem, 2017)
